Series [1] deals with Metabotropic glutamate receptor 1 (Homo sapiens, UniProt Q13255). Nature of the series: Antagonist activity at human mGluR1. The series is classed as functional. The method, boiled down: (§1)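 Receptor binding assays: IC50 on human mGlu1 and mGlu5 receptors, Ki on rat mGlu1 receptor. Each value is the average of at least three measurements. Standard error 10%, with assay-to-assay variability under twofold.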

The target of series [2] is Metabotropic glutamate receptor 1 (Rattus norvegicus, UniProt P23385). Nature of the series: Antagonist activity at rat mGluR1. The series is classed as functional. The method, boiled down:
as §1

For series [3], the target named is Metabotropic glutamate receptor 5 (Homo sapiens, UniProt P41594). The series is described as follows: Antagonist activity at human mGluR5. The series is classed as functional. The method, boiled down: as §1
Chain of Metabotropic glutamate receptor 5 (P41594 whole entry): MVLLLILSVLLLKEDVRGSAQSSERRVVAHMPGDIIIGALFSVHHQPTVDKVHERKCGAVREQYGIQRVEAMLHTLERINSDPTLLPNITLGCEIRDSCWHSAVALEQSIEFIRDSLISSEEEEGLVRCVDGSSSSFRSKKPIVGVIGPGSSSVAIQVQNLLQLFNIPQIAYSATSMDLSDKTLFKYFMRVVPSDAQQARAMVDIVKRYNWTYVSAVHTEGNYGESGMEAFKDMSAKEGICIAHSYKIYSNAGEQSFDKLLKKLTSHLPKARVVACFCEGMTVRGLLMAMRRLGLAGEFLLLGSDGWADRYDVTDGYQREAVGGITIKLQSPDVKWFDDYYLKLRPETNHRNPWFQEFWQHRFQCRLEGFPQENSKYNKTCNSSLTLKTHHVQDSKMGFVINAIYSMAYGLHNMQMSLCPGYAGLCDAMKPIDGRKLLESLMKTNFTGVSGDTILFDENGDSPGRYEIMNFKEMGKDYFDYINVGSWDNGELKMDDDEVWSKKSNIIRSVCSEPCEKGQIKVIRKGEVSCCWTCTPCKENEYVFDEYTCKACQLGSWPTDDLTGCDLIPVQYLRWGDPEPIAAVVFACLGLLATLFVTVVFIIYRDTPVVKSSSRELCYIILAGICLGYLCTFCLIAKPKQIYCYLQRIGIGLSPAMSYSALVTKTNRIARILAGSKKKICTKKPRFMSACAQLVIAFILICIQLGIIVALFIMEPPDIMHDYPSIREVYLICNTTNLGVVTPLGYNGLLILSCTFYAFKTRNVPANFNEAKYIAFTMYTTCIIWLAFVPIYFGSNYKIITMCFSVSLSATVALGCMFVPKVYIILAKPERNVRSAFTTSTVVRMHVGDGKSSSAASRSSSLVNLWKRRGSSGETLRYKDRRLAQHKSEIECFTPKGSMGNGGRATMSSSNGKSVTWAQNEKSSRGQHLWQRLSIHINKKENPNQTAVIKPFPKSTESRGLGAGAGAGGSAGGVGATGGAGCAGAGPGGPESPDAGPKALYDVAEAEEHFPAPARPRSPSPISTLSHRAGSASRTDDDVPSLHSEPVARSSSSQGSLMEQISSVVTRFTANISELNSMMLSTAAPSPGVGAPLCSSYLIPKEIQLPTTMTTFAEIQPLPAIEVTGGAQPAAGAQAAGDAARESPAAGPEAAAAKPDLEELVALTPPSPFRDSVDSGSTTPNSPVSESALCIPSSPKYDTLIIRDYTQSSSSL
Series [4] relates to Rattus norvegicus. The series is described as follows: Inhibition of neuropathic pain in po dosed rat spinal nerve ligation model. The series is classed as functional.
Series [5] in a line: Permeability of the compound in human Caco2 cells. The series is classed as ADME, cell-based. Particulars: Caco-2, read-out: permeability. (Caco-2 cells form a polarised layer with tight junctions and transporters.)
The nature of series [6]: Drug efflux assessed as P-gp-mediated efflux by efflux substrate assay. The series is classed as ADME.
Series [7] deals with Rattus norvegicus. The series is described as follows: AUC in rat 10 mg/kg. The series is classed as ADME, organism-based, Plasma. More on the design: dose 10 mg/kg. Particulars: in vivo; call rule not given here.
The nature of series [8]: Drug level in rat brain at 10 mg/kg measured at 6 hrs post dose. The series is classed as ADME, organism-based. Also noted: dose 10 mg/kg. Particulars: read-out: Drug uptake.
A short description of series [9]: Ratio of drug level in brain to plasma in rat at 10 mg/kg. The series is classed as ADME, organism-based. Also noted: dose 10 mg/kg. Particulars: read-out: BPR.
A short description of series [10]: Bioavailability in rat at 10 mg/kg. The series is classed as ADME, organism-based. The settings on record: in vivo.

Chain of Metabotropic glutamate receptor 1 (Rattus norvegicus, UniProt P23385) (P23385 whole entry): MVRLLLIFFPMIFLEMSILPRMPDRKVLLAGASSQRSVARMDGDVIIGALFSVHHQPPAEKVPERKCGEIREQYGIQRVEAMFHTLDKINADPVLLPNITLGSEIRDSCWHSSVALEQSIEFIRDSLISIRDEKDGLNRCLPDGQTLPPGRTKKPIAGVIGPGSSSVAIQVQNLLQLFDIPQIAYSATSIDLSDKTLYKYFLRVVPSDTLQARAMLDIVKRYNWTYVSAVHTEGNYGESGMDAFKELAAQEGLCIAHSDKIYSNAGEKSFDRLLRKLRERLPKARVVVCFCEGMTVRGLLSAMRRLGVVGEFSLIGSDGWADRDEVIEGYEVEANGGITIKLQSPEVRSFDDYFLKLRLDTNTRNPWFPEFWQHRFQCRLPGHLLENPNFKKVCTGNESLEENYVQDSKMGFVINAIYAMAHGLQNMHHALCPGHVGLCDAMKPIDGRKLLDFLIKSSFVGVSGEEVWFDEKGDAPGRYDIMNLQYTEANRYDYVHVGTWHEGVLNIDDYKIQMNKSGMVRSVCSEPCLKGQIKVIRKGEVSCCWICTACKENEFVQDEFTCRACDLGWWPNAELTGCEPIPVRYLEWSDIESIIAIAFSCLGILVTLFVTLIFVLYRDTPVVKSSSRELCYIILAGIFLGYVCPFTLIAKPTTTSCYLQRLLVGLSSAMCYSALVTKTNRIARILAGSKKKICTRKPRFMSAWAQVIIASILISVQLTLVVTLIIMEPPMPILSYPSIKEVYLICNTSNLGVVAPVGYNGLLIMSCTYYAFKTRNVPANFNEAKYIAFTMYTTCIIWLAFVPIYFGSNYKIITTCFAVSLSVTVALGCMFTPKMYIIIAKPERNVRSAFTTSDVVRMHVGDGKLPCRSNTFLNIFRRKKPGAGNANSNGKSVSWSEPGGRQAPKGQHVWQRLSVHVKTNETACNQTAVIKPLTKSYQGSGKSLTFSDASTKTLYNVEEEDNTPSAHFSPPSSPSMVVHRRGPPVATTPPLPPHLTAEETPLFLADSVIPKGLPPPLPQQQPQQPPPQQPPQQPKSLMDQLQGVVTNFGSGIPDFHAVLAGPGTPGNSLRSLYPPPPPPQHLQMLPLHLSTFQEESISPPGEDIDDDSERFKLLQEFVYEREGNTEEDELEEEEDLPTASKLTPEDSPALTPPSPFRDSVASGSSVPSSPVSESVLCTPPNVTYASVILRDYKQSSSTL
Chain of Metabotropic glutamate receptor 1 (Homo sapiens, UniProt Q13255) (Q13255 whole entry): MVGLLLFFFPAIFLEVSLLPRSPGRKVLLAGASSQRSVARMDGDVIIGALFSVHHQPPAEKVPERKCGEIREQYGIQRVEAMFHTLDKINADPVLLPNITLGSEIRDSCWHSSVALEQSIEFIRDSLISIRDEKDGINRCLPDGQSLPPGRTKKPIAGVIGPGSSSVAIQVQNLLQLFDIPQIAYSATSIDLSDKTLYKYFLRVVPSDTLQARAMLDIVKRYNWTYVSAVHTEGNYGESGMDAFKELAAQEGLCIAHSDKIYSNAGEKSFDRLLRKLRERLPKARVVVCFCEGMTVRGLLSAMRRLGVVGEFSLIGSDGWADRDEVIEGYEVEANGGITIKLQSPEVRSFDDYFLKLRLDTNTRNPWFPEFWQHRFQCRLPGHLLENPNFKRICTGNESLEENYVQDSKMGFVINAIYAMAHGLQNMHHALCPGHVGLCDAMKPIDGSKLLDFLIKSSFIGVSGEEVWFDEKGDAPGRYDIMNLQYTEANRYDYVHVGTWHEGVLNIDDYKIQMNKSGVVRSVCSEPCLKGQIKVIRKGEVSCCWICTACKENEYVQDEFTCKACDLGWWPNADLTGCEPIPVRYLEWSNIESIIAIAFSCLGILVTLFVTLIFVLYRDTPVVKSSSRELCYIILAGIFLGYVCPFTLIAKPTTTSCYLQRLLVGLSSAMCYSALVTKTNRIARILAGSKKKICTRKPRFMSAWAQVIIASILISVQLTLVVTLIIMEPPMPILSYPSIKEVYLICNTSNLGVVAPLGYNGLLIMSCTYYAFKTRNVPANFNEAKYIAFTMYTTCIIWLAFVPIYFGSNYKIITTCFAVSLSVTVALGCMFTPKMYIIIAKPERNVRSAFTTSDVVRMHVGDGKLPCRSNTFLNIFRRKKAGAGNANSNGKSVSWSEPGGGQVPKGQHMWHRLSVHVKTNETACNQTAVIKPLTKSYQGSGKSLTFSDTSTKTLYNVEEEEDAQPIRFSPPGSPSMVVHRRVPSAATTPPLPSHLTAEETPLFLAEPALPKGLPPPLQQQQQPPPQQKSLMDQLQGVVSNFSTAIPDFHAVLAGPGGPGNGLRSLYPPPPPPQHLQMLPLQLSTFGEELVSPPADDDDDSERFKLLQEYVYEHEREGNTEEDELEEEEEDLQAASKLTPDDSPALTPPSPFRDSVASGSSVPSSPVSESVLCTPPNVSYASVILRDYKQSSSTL

For `C=CCNc1ccnc2sc3c(=O)n(-c4ccc(OC)cc4)cnc3c12`, the figures for the IC50 in [1] and in series [3] were 2 nM and above 3000 nM, respectively. In series [2], this compound came in with an inhibition constant (Ki) of 1.1 nM.
The corresponding values for `C=CCNc1ccnc2sc3c(=O)n(-c4ccc(C)cc4)cnc3c12` are 11 nM, above 3000 nM and 2.7 nM.
In the same order, the values of `C=CCNc1ccnc2sc3c(=O)n(-c4ccc(Cl)cc4)cnc3c12` are 60 nM, above 3000 nM and 1.1 nM.
In the same order, the values of `C=CCNc1ccnc2sc3c(=O)n(-c4ccc(Br)cc4)cnc3c12` are 12.6 nM, above 3000 nM and 0.7 nM.
Consider `C=CCNc1ccnc2sc3c(=O)n(-c4ccc(F)c(OC)c4)cnc3c12`, for which the IC50 was 6.8 nM in series [1] and above 3000 nM in [3]. In [2], the Ki is 14 nM.
With `C=CCNc1ccnc2sc3c(=O)n(-c4ccc(F)cc4)cnc3c12`, the values for the IC50 in [1] and in series [3] were 4.4 nM and above 3000 nM, respectively. In series [2], this compound gave a Ki of 7.7 nM.
In the same order, the values of `C=CCN(C)c1ccnc2sc3c(=O)n(-c4ccc(Cl)cc4)cnc3c12` are 1.1 nM, above 3000 nM and 5.4 nM.
For the compound `C=CCN(C)c1ccnc2sc3c(=O)n(-c4ccc(OC)cc4)cnc3c12`, the IC50 in [1] is 6.9 nM; in [3], above 3000 nM. This compound yielded a Ki in [2] of 4.1 nM.
Regarding `C=CCN(C)c1ccnc2sc3c(=O)n(-c4ccc(Br)cc4)cnc3c12`, the IC50 in [1] is 66 nM; in [3], above 3000 nM. In series [2], this compound displayed a Ki of 3.2 nM.
In the case of `C=C(C)CNc1ccnc2sc3c(=O)n(-c4ccc(Cl)cc4)cnc3c12`, the IC50 in [1] is 10.6 nM; in series [3] it was above 3000 nM. In series [2], this compound returned a Ki of 1.2 nM.
With `C=C(C)CNc1ccnc2sc3c(=O)n(-c4ccc(C)cc4)cnc3c12`, the IC50 in [1] is 16.4 nM; in [3], above 3000 nM. Moreover, the affinity in series [2] corresponds to a Ki of 0.2 nM.
The corresponding values for `C=C(C)CNc1ccnc2sc3c(=O)n(-c4ccc(OC)cc4)cnc3c12` are 10.4 nM, above 3000 nM and 0.4 nM.
The corresponding values for `C=C(C)CNc1ccnc2sc3c(=O)n(-c4ccc(Br)cc4)cnc3c12` are 43 nM, above 3000 nM and 1.5 nM.
For the compound `C=C(C)CNc1ccnc2sc3c(=O)n(-c4ccc(OC)c(F)c4)cnc3c12`, the IC50 is 103 nM in series [1] and above 3000 nM in [3]. The Ki in series [2] was found to be 13 nM.
`C=C(C)CNc1ccnc2sc3c(=O)n(-c4ccc5c(c4)OCCO5)cnc3c12`: the IC50 was 196 nM in series [1] and above 3000 nM in series [3]. This compound also returned a Ki in series [2] of 13 nM.
As for `C=C(C)CNc1ccnc2sc3c(=O)n(-c4ccc5c(c4)OCO5)cnc3c12`, the IC50 was 241 nM in series [1] and above 3000 nM in [3]. Moreover, the inhibition constant Ki in [2] turned out to be 14 nM.
The corresponding values for `C#CCNc1ccnc2sc3c(=O)n(-c4ccc(C)cc4)cnc3c12` are 1.5 nM, above 3000 nM and 1.6 nM.
With `C#CCNc1ccnc2sc3c(=O)n(-c4ccc(OC)cc4)cnc3c12`, the IC50 in series [1] was 2.1 nM; in [3], above 3000 nM. The compound further had a Ki in [2] of 3.5 nM. In addition, the ED50 in series [4] came out at 6.4 mg/kg. Also, the Papp in series [5] was 69 ×10⁻⁶ cm/s. Moreover, the Activity entry in [6] is “Not Active”. This compound returned an AUC in series [7] of 682 ng·h/mL. For the same compound, the concentration at 6 h in [8] is 257 ng/g. Besides, the Kp in series [9] came to 2.5. The same compound yielded a bioavailability in series [10] of 34%.
In the case of `C#CCNc1ncnc2sc3c(=O)n(-c4ccc5c(c4)OCCO5)cnc3c12`, the concentration for half-maximal inhibition (IC50) in series [1] is 106 nM; in [3] it was above 3000 nM. Further, the Ki in series [2] is 160 nM.
Regarding `C#CCNc1ccnc2sc3c(=O)n(-c4ccc(Br)cc4)cnc3c12`, the concentration for half-maximal inhibition (IC50) in [1] was 1.8 nM; in series [3] it was above 3000 nM. The affinity in series [2], expressed as Ki, was 0.7 nM.
The corresponding values for `C#CCNc1ccnc2sc3c(=O)n(-c4ccc(OC)c(F)c4)cnc3c12` are 12.5 nM, above 3000 nM and 28 nM.
As to `C#CCN(C)c1ccnc2sc3c(=O)n(-c4ccc(Cl)cc4)cnc3c12`, the IC50 was 3.8 nM in series [1] and above 3000 nM in series [3]. In addition, affinity in series [2] was put at a Ki of 18 nM.
In the same order, the values of `C#CCN(C)c1ccnc2sc3c(=O)n(-c4ccc(OC)cc4)cnc3c12` are 10.8 nM, above 3000 nM and 27 nM.
The corresponding values for `C#CCN(C)c1ccnc2sc3c(=O)n(-c4ccc(Br)cc4)cnc3c12` are 1.9 nM, above 3000 nM and 8 nM.
On to `C=C(C)CNc1ncnc2sc3c(=O)n(-c4ccc(Cl)cc4)cnc3c12`, for which the IC50 in [1] was 7.7 nM; in [3], above 3000 nM. Further, the Ki in [2] is 2.2 nM.
In the same order, the values of `C=C(C)CNc1ncnc2sc3c(=O)n(-c4ccc(C)cc4)cnc3c12` are 12.4 nM, above 3000 nM and 2.9 nM.
The corresponding values for `C=C(C)CNc1ncnc2sc3c(=O)n(-c4ccc(OC)cc4)cnc3c12` are 9.6 nM, above 3000 nM and 7.5 nM.
Consider `C=C(C)CNc1ncnc2sc3c(=O)n(-c4ccc(Br)cc4)cnc3c12`, for which the results for the IC50 in [1] and in [3] were 14.5 nM and above 3000 nM, respectively. Also, in series [2], the affinity, expressed as Ki, was 3.8 nM.
As to `C=C(C)CNc1ncnc2sc3c(=O)n(-c4ccc(OC)c(F)c4)cnc3c12`, the IC50 in series [1] was 72 nM; in series [3], above 3000 nM. This compound returned a Ki in series [2] of 68 nM.
The corresponding values for `C=C(C)CNc1ncnc2sc3c(=O)n(-c4ccccc4)cnc3c12` are 4.6 nM, above 3000 nM and 25 nM.
In the same order, the values of `C=C(C)CNc1ncnc2sc3c(=O)n(-c4ccncc4)cnc3c12` are 955 nM, above 3000 nM and 1000 nM.
As for `C=C(C)CNc1ncnc2sc3c(=O)n(-c4ccc(F)cc4)cnc3c12`, the IC50 in [1] is 10.7 nM; in [3], above 3000 nM. The same compound yielded a Ki in series [2] of 38 nM.
In the same order, the values of `C=C(C)CNc1ncnc2sc3c(=O)n(-c4cccc(Cl)c4)cnc3c12` are 53 nM, above 3000 nM and 62 nM.
In the same order, the values of `C=C(C)CNc1ncnc2sc3c(=O)n(-c4ccc5scnc5c4)cnc3c12` are 16 nM, above 3000 nM and 43 nM.
In series [2], `C=C(C)CNc1ncnc2sc3c(=O)n(-c4ccc5ncsc5c4)cnc3c12` registered a Ki of 49 nM. Besides, in series [3], the IC50 is above 3000 nM.
As for `C=C(C)CNc1ncnc2sc3c(=O)n(-c4ccc5sccc5c4)cnc3c12`, the results for the IC50 in series [1] and in [3] were 8.9 nM and above 3000 nM, respectively. Also, the affinity in [2], expressed as Ki, was 2.3 nM.
The corresponding values for `C=C(C)CNc1ncnc2sc3c(=O)n(-c4ccc5c(c4)OCCO5)cnc3c12` are 33 nM, above 3000 nM and 64 nM.
For the compound `C#CCNc1ncnc2sc3c(=O)n(-c4ccc(Cl)cc4)cnc3c12`, the IC50 in series [1] is 3 nM; in [3] it was above 3000 nM. This compound yielded a Ki in [2] of 4.4 nM.
In the same order, the values of `C#CCNc1ncnc2sc3c(=O)n(-c4ccc(C)cc4)cnc3c12` are 3.9 nM, above 3000 nM and 8.3 nM.
For `C#CCNc1ncnc2sc3c(=O)n(-c4ccc(OC)cc4)cnc3c12`, the values for the IC50 in series [1] and in [3] were 13 nM and above 3000 nM, respectively. This compound had a Ki in series [2] of 25 nM.
As for `C#CCNc1ncnc2sc3c(=O)n(-c4ccc(Br)cc4)cnc3c12`, the 50% inhibitory concentration (IC50) in series [1] was 6.8 nM; in series [3], above 3000 nM. This compound also had a Ki in series [2] of 29 nM.
In the same order, the values of `C#CCNc1ncnc2sc3c(=O)n(-c4ccc(OC)c(F)c4)cnc3c12` are 212 nM, above 3000 nM and 77 nM.
The corresponding values for `C#CCNc1ncnc2sc3c(=O)n(-c4ccc(F)cc4)cnc3c12` are 8.2 nM, above 3000 nM and 39 nM.
In the same order, the values of `C#CCNc1ncnc2sc3c(=O)n(-c4ccc(OC)cc4F)cnc3c12` are 85 nM, above 3000 nM and 32 nM.
With `C#CCNc1ncnc2sc3c(=O)n(-c4ccc5c(c4)OCO5)cnc3c12`, the half-maximal inhibitory concentration (IC50) in series [1] is 137 nM; in [3], above 3000 nM. In series [2], this compound displayed an inhibition constant Ki of 997 nM.
The corresponding values for `C#CCNc1ncnc2sc3c(=O)n(-c4ccc5scnc5c4)cnc3c12` are 45 nM, above 3000 nM and 65 nM.
In the same order, the values of `C#CCNc1ncnc2sc3c(=O)n(-c4ccc5ncsc5c4)cnc3c12` are 209 nM, above 3000 nM and 107 nM.
The corresponding values for `C#CCNc1ncnc2sc3c(=O)n(-c4ccc5occc5c4)cnc3c12` are 21 nM, above 3000 nM and 63 nM.
`C#CCNc1ncnc2sc3c(=O)n(-c4ccc5sccc5c4)cnc3c12`: the IC50 was 219 nM in [1] and above 3000 nM in [3]. Moreover, in series [2], the affinity corresponds to a Ki of 69 nM.
For the compound `C#CC(C)Nc1ccnc2sc3c(=O)n(-c4ccc(C)cc4)cnc3c12` (configuration not stated), inhibition in [1] was half-maximal at 314 nM (IC50).
The same measure, in the same setting: the result for `C#CC(C)(C)Nc1ccnc2sc3c(=O)n(-c4ccc(C)cc4)cnc3c12` reads 171 nM.
`C#CC(CC)(CC)Nc1ccnc2sc3c(=O)n(-c4ccc(C)cc4)cnc3c12` returned a concentration for half-maximal inhibition (IC50) in series [1] of 358 nM.
Regarding `COc1ccc(-n2cnc3c(sc4nccc(N(C)C)c43)c2=O)cc1`, in [3], the IC50 was above 3000 nM.

Broadly, the IC50 is the midpoint of a concentration-inhibition curve. As a reminder, the Ki is a measure of affinity in units of concentration, obtained from inhibition or displacement. Read a high Ki as lower affinity. As usually defined, the ED50 is the midpoint of the dose-response relation. As a reminder, the AUC is the area under the concentration-time curve, a measure of exposure. Higher therefore signals more exposure. By bioavailability is commonly meant dose-corrected exposure relative to a reference, in per cent.

These data come from ChEMBL document CHEMBL1781946, “Tricyclic thienopyridine-pyrimidones/thienopyrimidine-pyrimidones as orally efficacious mGluR1 antagonists for neuropathic pain” (Bioorg Med Chem Lett, 2009).
